Source: PubChem (Johns Hopkins Ion Channel Center)
MrgX1 PAM: positive allosteric modulators of MrgX1, primary screen, HEK293 cells, Fluo-4 calcium flux | Mas-related G-protein coupled receptor member X1 (Homo sapiens), Q96LB2 | FDSS; stronger effect = higher value | B-score at 10 µM | 310,000 compounds, 0.63% hits | AID 588675, 2011;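 active = plate-corrected calcium response at least 3 library SD above typical, normal starting fluorescence, not activating the receptor alone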;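 note: compound read alongside a low EC10 to EC30 dose of BAM8-22 agonist; peak minus trough fluorescence over baseline measured at the second addition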
Target sequence (Q96LB2 whole entry, looked up): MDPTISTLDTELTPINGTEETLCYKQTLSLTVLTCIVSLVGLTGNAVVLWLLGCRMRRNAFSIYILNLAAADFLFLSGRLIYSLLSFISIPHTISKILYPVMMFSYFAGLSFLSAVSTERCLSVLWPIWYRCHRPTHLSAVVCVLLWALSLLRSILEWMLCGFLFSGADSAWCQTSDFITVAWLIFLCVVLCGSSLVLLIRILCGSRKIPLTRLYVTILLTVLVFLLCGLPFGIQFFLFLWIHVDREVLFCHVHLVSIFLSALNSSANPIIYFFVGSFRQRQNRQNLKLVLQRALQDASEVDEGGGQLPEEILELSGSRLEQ
MrgX1 agonist: agonists of human MrgX1 receptor, primary screen, HEK293 cells, Fluo-4 calcium flux; 310,000 compounds, 0.44% hits; Fluo-4 calcium fluorescence, agonist mode; stronger effect = higher value; Mas-related G-protein coupled receptor member X1 (Homo sapiens), Q96LB2; B-score at 10 µM; AID 588627, 2011;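 active = calcium response B-score plate-corrected fluorescence ratio at least 3 library SD, with starting fluorescence B-score inside 5 SD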
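times = overnight plating, then 30 min 37 °C plus 30 min room-temperature dye loading | assay system = stable human MrgX1 HEK293 cell line | input = fifteen thousand cells per well | signal = kinetic calcium dye fluorescence, Fluo-4 NW | dosing = compound delivered in addition one of three | read-out = B-scored fluorescence response ratio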
RGS4 act: RGS4 potentiators or activators, primary screen, cell-based, HEK293 M3R inducible RGS4, calcium flux; carbachol calcium flux Fluo4; stronger effect = lower value; B-score at 10 µM; 310,000 compounds, 0.92% hits;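 active = B-score of the integrated calcium signal more than 4 SD below the library mean, with starting fluorescence not abnormally high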;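 note: negative B-score means reduced calcium response which marks RGS4 activation or potentiation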
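test system = HEK293 cells with stable M3R and inducible RGS4 | schedule = recording 10 s baseline at 1 Hz, 100 s post-agonist | technique = Fluo4-AM (2 µM) calcium-flux fluorescence, kinetic read | measure = Agonist-evoked peak-minus-minimum fluorescence over baseline, integrated ratio, B score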
RGS4 inh: RGS4 inhibitors, primary screen, cell-based, HEK293 M3R inducible RGS4, calcium flux; Regulator of G-protein signaling 4 (Homo sapiens), P49798; Fluo-4 calcium flux; stronger effect = higher value; triggered by carbachol at its EC20; B-score at 10 µM; 310,000 compounds, 0.45% hits; AID 463165, 2010;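 active = B-score, a plate-corrected calcium signal, over three deviations above library mean, with baseline fluorescence within five deviations of library mean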;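 note: RGS4 expression induced by doxycycline in cells with stable M3 receptor; B-score is computed from the integrated fluorescence ratio over baseline after carbachol; higher B-score means a larger calcium signal and so more RGS4 inhibition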
Target sequence (P49798 whole entry, looked up): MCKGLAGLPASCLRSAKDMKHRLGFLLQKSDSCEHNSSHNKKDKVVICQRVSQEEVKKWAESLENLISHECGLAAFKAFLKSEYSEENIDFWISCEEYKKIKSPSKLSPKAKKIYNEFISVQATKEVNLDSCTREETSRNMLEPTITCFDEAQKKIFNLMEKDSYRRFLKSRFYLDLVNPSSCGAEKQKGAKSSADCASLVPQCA
MrgX1 antagonist: antagonists of human MrgX1 receptor, primary screen, HEK293 cells, Fluo-4 calcium flux; BAM8-22 antagonism; stronger effect = lower value; B-score at 10 µM; 310,000 compounds, 1.3% hits; AID 588676, 2011;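 active = calcium-response B-score plate-corrected more than 3 library SD below zero, starting fluorescence within 5 deviations, no agonist response on first addition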;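 note: peak minus trough fluorescence over baseline after final BAM8-22 challenge near maximal dose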
MrgX1 antag conf: MrgX1 receptor antagonists, duplicate retest, confirmation, HEK293 cells, Fluo-4 calcium flux. remaining BAM8-22 calcium response % of control (stronger effect = lower value), % at 10 µM. BAM8-22 calcium flux; stronger effect = lower value. 2,300 compounds, 19% hits. shares compounds with MrgX1 antagonist;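 active = remaining agonist calcium response no higher than 100% minus 3 SD of agonist-only control wells, with starting fluorescence near control levels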;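 note: agonist BAM8-22 given at a near maximal EC90 to ECmax level; peak minus minimum fluorescence divided by baseline after agonist addition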
HEK293 Ca flux: nonspecific calcium signal in parental HEK293, confirmation, counter-screen for MrgX1 antagonist project, parental HEK293 cells, Fluo-4 calcium flux; shares compounds with MrgX1 antagonist; Fluo-4 calcium fluorescence, FDSS; fluorescence ratio F(max-min)/F0 at 10 µM; 4,000 compounds, 2% hits; AID 624111, 2012;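 active = duplicate-averaged calcium fluorescence ratio at least three times the standard deviation of buffer wells, a nonspecific response in parental cells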
HEK293 Ca counter: calcium response in parental HEK293 cells, primary screen, counter-screen for MrgX1 allosteric activator project, cell-based, Fluo-4 calcium flux, duplicate. shares compounds with MrgX1 antagonist. fluorescence ratio F(max-min)/F0 at 10 µM. 4,000 compounds, 0.4% hits. Fluo-4 fluorescence ratio; stronger effect = higher value;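 active = calcium fluorescence ratio, averaged over duplicates, at least 3 SD of the buffer-well ratio, meaning a nonspecific response in receptor-free cells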;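 note: untransfected parental HEK293 lacking MrgX1 used as counterscreen for MrgX1 allosteric activators; fluorescence change taken during the second addition on a kinetic imager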
HEK293 Ca cntr2: calcium response in parental HEK293 cells, primary screen, counter-screen for MrgX1 agonist project, cell-based, Fluo-4 calcium flux, duplicate, agonist mode; shares compounds with MrgX1 antagonist; Fluo-4 calcium fluorescence (FDSS); stronger effect = higher value; fluorescence ratio F(max-min)/F0 at 10 µM; 4,000 compounds, 8.7% hits; AID 624115, 2012;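 active = calcium fluorescence ratio at least three times the spread of buffer wells, meaning a non-specific response in parental cells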
* = called active by the depositor. This is a sample that favours compounds with a hit; in the whole collection about 3.5% have one here.

Results for O=C(NC1CCCCC1)C(=S)N1CCOCC1 ?
MrgX1 PAM: inactive; MrgX1 agonist: inactive; RGS4 act: inactive; RGS4 inh: inactive; MrgX1 antagonist: -5.4*; MrgX1 antag conf: inactive; HEK293 Ca flux: inactive; HEK293 Ca counter: inactive; HEK293 Ca cntr2: inactive

What do the screens show for `CC(=O)c1sc2nsc(SCCN3CCCCC3)c2c1N`?
MrgX1 PAM: inactive; MrgX1 agonist: inactive; RGS4 act: inactive; RGS4 inh: inactive; MrgX1 antagonist: -5.2*; MrgX1 antag conf: inactive; HEK293 Ca flux: inactive; HEK293 Ca counter: inactive; HEK293 Ca cntr2: 52*

What do the screens show for `CCN(CC(=O)NCc1ccc(Cl)cc1)C(=O)CNS(=O)(=O)c1ccc(NC(C)=O)cc1`?
MrgX1 PAM: inactive; MrgX1 agonist: inactive; RGS4 act: inactive; RGS4 inh: inactive; MrgX1 antagonist: inactive

What do the screens show for `CN(Cc1cnccn1)Cc1nc(Cc2ccccc2Cl)no1`?
MrgX1 PAM: inactive; MrgX1 agonist: inactive; RGS4 act: inactive; RGS4 inh: inactive; MrgX1 antagonist: inactive

Results for CC1CCC(NC(=O)C2COc3ccccc3O2)CC1 (stereo not drawn) ?
MrgX1 PAM: inactive; MrgX1 agonist: inactive; RGS4 act: inactive; RGS4 inh: inactive; MrgX1 antagonist: inactive

How did O=C(CCN1C(=O)c2ccccc2C1=O)Nc1sc2c(c1C(=O)NCc1ccco1)CCCC2 do in these assays?
MrgX1 PAM: inactive; MrgX1 agonist: inactive; RGS4 act: inactive; RGS4 inh: inactive; MrgX1 antagonist: -4.9*; MrgX1 antag conf: inactive; HEK293 Ca flux: inactive; HEK293 Ca counter: inactive; HEK293 Ca cntr2: inactive

How did COc1ccc(CC(=O)OCC(=O)NCc2ccco2)cc1OC do in these assays?
MrgX1 PAM: inactive; MrgX1 agonist: inactive; RGS4 act: inactive; RGS4 inh: inactive; MrgX1 antagonist: -5.3*; MrgX1 antag conf: inactive; HEK293 Ca flux: inactive; HEK293 Ca counter: inactive; HEK293 Ca cntr2: inactive

Results for CC(=O)Nc1cccc(-c2csc(Nc3ccc(Cl)cn3)n2)c1 ?
MrgX1 PAM: inactive; MrgX1 agonist: inactive; RGS4 act: inactive; RGS4 inh: inactive; MrgX1 antagonist: inactive

Results for CN1C(=O)N(C)C2C1N(CN1CCCCC1)C(=O)N2CN1CCCCC1 (stereo not drawn) ?
MrgX1 PAM: inactive; MrgX1 agonist: inactive; RGS4 act: inactive; RGS4 inh: inactive; MrgX1 antagonist: -4.9*; MrgX1 antag conf: 84%*; HEK293 Ca flux: inactive; HEK293 Ca counter: inactive; HEK293 Ca cntr2: inactive

Results for O=C(CN1C(=O)NC2(CCCCC2)C1=O)Nc1cccc(S(=O)(=O)N2CCOCC2)c1 ?
MrgX1 PAM: inactive; MrgX1 agonist: inactive; RGS4 act: inactive; RGS4 inh: inactive; MrgX1 antagonist: -5.4*; MrgX1 antag conf: inactive; HEK293 Ca flux: inactive; HEK293 Ca counter: inactive; HEK293 Ca cntr2: inactive

Results for c1coc(CNc2c3c(nc4ccccc24)CCC3)c1 ?
MrgX1 PAM: inactive; MrgX1 agonist: inactive; RGS4 act: inactive; RGS4 inh: inactive; MrgX1 antagonist: -5.5*; MrgX1 antag conf: inactive; HEK293 Ca flux: inactive; HEK293 Ca counter: inactive; HEK293 Ca cntr2: inactive

Results for Cc1ccc(-c2nc(CSc3nc4ccccc4c(=O)n3CCO)cs2)cc1 ?
MrgX1 PAM: inactive; MrgX1 agonist: inactive; RGS4 act: inactive; RGS4 inh: inactive; MrgX1 antagonist: inactive

How did Cc1ccc2[nH]c3c(c2c1)CCC3=O do in these assays?
MrgX1 PAM: inactive; MrgX1 agonist: inactive; RGS4 act: inactive; RGS4 inh: inactive; MrgX1 antagonist: inactive

What do the screens show for `c1ccc(-c2csc3ncnc(NCc4ccccn4)c23)cc1`?
MrgX1 PAM: inactive; MrgX1 agonist: inactive; RGS4 act: inactive; RGS4 inh: inactive; MrgX1 antagonist: -5.6*; MrgX1 antag conf: inactive; HEK293 Ca flux: inactive; HEK293 Ca counter: inactive; HEK293 Ca cntr2: inactive

What do the screens show for `Cc1ccc(C)c(NC(=S)NC(NC(=O)N(C)C)C(Cl)(Cl)Cl)c1` (stereo not drawn)?
MrgX1 PAM: inactive; MrgX1 agonist: inactive; RGS4 act: inactive; RGS4 inh: inactive; MrgX1 antagonist: inactive

How did COc1ccc(C(CCN(Cc2ccc(OC)c(OC)c2)C(C)=O)c2ccccc2)cc1 (stereo not drawn) do in these assays?
MrgX1 PAM: inactive; MrgX1 agonist: inactive; RGS4 act: inactive; RGS4 inh: inactive; MrgX1 antagonist: inactive

Results for O=C(NCc1ccc2c(c1)OCO2)c1cccc(Cl)c1 ?
MrgX1 PAM: inactive; MrgX1 agonist: inactive; RGS4 act: inactive; RGS4 inh: inactive; MrgX1 antagonist: -5.2*; MrgX1 antag conf: inactive; HEK293 Ca flux: inactive; HEK293 Ca counter: inactive; HEK293 Ca cntr2: inactive

What do the screens show for `CC(=O)Nc1ccc2c(c1)N(C(C)=O)c1ccccc1CC2`?
MrgX1 PAM: inactive; MrgX1 agonist: inactive; RGS4 act: inactive; RGS4 inh: inactive; MrgX1 antagonist: -4.7*; MrgX1 antag conf: 82%*; HEK293 Ca flux: inactive; HEK293 Ca counter: inactive; HEK293 Ca cntr2: inactive
